Assays:
PC-3 = assay: Cytotoxicity against human PC3 cells after 48 hrs by sulforhodamine B assay; format: functional, cell-based; settings: PC-3, 48 h
HT-29 = assay: Cytotoxicity against human HT-29 cells after 48 hrs by sulforhodamine B assay; format: functional, cell-based; settings: HT-29, 48 h
Method in brief: (§1)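 Human 786 (kidney), HT-29 (colon) and PC-3 (prostate) cancer cells exposed to compounds for 48 h at 37 °C.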

[1] = Inhibition of bovine brain tubulin polymerization incubated for 15 mins prior to GTP addition measured after 20 mins by spectrophotometry; parameters: species or system Bos taurus
MCF7 = assay: Cytotoxicity against human MCF7 cells after 96 hrs by sulforhodamine B assay; format: functional, cell-based; settings: MCF7, 96 h
Method in brief: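 Human MCF-7 breast cancer cells incubated with compounds for 96 h at 37 °C.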

[2] = Cytotoxicity against human 786 cells after 48 hrs by sulforhodamine B assay; format: functional, cell-based; method in brief: as §1
Bos taurus [3] = species: Bos taurus; assay: Displacement of [3H]colchicine from bovine brain tubulin at 5 uM after 10 mins by scintillation counting analysis relative to control
Bos taurus [4] = species: Bos taurus; assay: Displacement of [3H]colchicine from bovine brain tubulin at 1 uM after 10 mins by scintillation counting analysis relative to control
Tubulin = assay: Inhibition of tubulin (unknown origin) polymerization after 20 mins; format: protein-complex assay, Homo sapiens

COc1ccc([Se]c2ccc(OC)cc2)cc1
IC50 (PC-3): 8800 nM
IC50 (HT-29): 210000 nM
IC50 [1]: > 20000 nM
IC50 (MCF7): > 10000 nM

COc1cc(SSc2cc(OC)c(OC)c(OC)c2)cc(OC)c1OC
IC50 [2]: 112000 nM
IC50 (PC-3): 6750 nM
IC50 (HT-29): 76500 nM
inhibition (Bos taurus [3]): 9%
IC50 [1]: 5400 nM
IC50 (MCF7): > 10000 nM

COc1ccc(Sc2cc(OC)c(OC)c(OC)c2)cc1[N+](=O)[O-]
IC50 [2]: 1710 nM
IC50 (PC-3): 200 nM
IC50 (HT-29): 630 nM
inhibition (Bos taurus [3]): 58%
IC50 [1]: 2800 nM
IC50 (MCF7): 1000 nM

COc1ccc([Se][Se]c2ccc(OC)cc2)cc1
IC50 [2]: 20700 nM
IC50 (PC-3): 1990 nM
IC50 (HT-29): 59500 nM
inhibition (Bos taurus [3]): 34%
IC50 [1]: 1700 nM
IC50 (MCF7): > 10000 nM

COc1ccc(Sc2cc(OC)c(OC)c(OC)c2)cc1N
IC50 [2]: 1240 nM
IC50 (PC-3): 530 nM
IC50 (HT-29): 1310 nM
inhibition (Bos taurus [3]): 95%
IC50 [1]: 740 nM
IC50 (MCF7): 8 nM
inhibition (Bos taurus [4]): 74%

COc1ccc(/C=C\c2cc(OC)c(OC)c(OC)c2)cc1O [COMBRETASTATIN A4]
IC50 [2]: 5000 nM
IC50 (PC-3): 1000 nM
IC50 (MCF7): 6 nM

COc1ccc(/C=C\c2cc(OC)c(OC)c(OC)c2)cc1[N+](=O)[O-]
IC50 (Tubulin): 1800 nM

COc1cccc2c1C(=O)c1c(O)c3c(c(O)c1C2=O)C[C@@](O)(C(=O)CO)C[C@@H]3O[C@H]1C[C@H](N)[C@H](O)[C@H](C)O1 [DOXORUBICIN]
IC50 [2]: 330 nM
IC50 (HT-29): 440 nM

COc1ccc([Se]c2cc(OC)c(OC)c(OC)c2)cc1
IC50 [2]: 680 nM
IC50 (PC-3): 80 nM
IC50 (HT-29): 280 nM
inhibition (Bos taurus [3]): 94%
IC50 [1]: 620 nM
IC50 (MCF7): 10 nM
inhibition (Bos taurus [4]): 74%

From ChEMBL document CHEMBL2406959, “Synthesis and evaluation of diaryl sulfides and diaryl selenide compounds for antitubulin and cytotoxic activity” (Bioorg Med Chem Lett, 2013)
